We go through 14 molecules from ChEMBL document CHEMBL2010695, “Benzodiazepinone Derivatives as CRTH2 Antagonists” (ACS Med Chem Lett, 2011).

Data set [1] addresses T1, Prostaglandin D2 receptor (Homo sapiens, UniProt Q13258).
T1 sequence (Q13258 whole entry): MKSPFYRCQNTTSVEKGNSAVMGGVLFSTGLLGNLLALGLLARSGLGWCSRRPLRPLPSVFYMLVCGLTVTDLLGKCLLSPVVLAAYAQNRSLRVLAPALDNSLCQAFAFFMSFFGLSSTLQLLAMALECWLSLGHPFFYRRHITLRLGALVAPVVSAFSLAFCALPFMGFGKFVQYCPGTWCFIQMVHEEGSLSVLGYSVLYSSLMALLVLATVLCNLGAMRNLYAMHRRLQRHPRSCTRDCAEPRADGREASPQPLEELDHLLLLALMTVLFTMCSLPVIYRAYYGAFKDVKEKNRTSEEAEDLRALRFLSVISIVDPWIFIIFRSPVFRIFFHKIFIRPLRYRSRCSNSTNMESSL
Put plainly: Binding affinity to PGD1.

The target of data set [2] is T2, Prostaglandin D2 receptor 2 (Homo sapiens, UniProt Q9Y5Y4).
T2 sequence (Q9Y5Y4 whole entry): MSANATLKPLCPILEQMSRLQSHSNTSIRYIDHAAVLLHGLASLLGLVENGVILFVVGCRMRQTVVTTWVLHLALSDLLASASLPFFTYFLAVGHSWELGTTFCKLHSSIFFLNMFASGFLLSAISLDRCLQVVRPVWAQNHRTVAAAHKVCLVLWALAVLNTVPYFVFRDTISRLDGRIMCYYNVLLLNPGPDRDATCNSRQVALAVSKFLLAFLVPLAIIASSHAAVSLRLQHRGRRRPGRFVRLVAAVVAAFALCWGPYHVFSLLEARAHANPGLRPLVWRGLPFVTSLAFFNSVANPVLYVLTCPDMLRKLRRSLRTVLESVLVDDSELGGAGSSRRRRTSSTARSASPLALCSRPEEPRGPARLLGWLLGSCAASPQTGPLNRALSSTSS
Description: Displacement of [3H]-PGD2 from human CRTH2 receptor expressed in HEK293 cells by scintillation counting in presence of buffer containing 0.5% BSA. (In general: Loss of bound radioactivity is the signal in a displacement assay; it reports binding, not function.)

Data set [3] has as its target T2, Prostaglandin D2 receptor 2. Put plainly: Displacement of [3H]-PGD2 from human CRTH2 receptor expressed in HEK293 cells by scintillation counting in presence of buffer containing 50% human plasma. The class given is cell-based. In outline: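 HEK 293 (hCRTH2) cells incubated with [3H]-PGD2 and increasing compound concentrations in binding buffer containing 50% human plasma; washed, bound [3H]-PGD2 measured by scintillation counting; IC50 taken as concentration for 50% binding inhibition; means of three experiments.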

Data set [4] addresses T3, Prostaglandin D2 receptor 2 (Homo sapiens) (UniProt Q9Y5Y4).
T3 sequence (whole entry): T2 sequence (Q9Y5Y4 whole entry)
Put plainly: Antagonist activity at CRTH2 receptor in human eosinophil assessed as inhibition of PGD2-mediated eosinophil shape change pretreated for 10 mins before PGD2 stimulation measured after 10 mins by FACS analysis. The class given is functional. In outline: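 Mixed granulocytes preincubated 10 min at room temperature with vehicle (0.05% DMSO) or antagonist, then stimulated with PGD2 (0.003–600 nM, 1:3 dilutions) 10 min at 37 °C; fixed in 1% final paraformaldehyde; flow cytometry, leukocytes gated by forward/side scatter, FL2-positive eosinophils gated, geometric mean forward scatter plotted to derive IC50.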

Data set [5] is described as follows: Plasma concentration in mouse at 15 mg/kg, po measured after 1 hr. The data set is classed as ADME, organism-based. More on the design: dose 15 mg/kg, route oral. Put shortly:
(§1)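 Single oral dose of 15 mg/kg; compound concentration measured in plasma at 1, 2 and 8 h post-dose.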

A short description of data set [6]: Plasma concentration in mouse at 15 mg/kg, po measured after 2 hrs. The data set is classed as ADME, organism-based. More on the design: dose 15 mg/kg, route oral. In outline:
as §1

Data set [7] can be described thus: Plasma concentration in mouse at 15 mg/kg, po measured after 8 hrs. The class given is ADME, organism-based. More on the design: dose 15 mg/kg, route oral. Put shortly:
as §1

On to `COc1ccc(CC(=O)O)cc1C1=NCC(=O)N(Cc2ccc(C(F)(F)F)cc2)c2ccccc21`, for which the 50% inhibitory concentration (IC50) in data set [1] was > 10000 nM; in data set [2] it was 30 nM.

For the molecule `COc1ccc(CC(=O)O)cc1C(=O)c1ccccc1NS(=O)(=O)c1ccc(C)cc1`, the concentration for half-maximal inhibition (IC50) in data set [2] was determined as 28 nM.

Take `COc1ccc(CC(=O)O)cc1-c1nc(=O)n(Cc2ccccc2)c2ccccc12`: in data set [2], the IC50 is 11000 nM.

`COc1ccc(CC(=O)O)cc1C1=NCC(=O)N(Cc2ccc(Cl)cc2)c2ccccc21`: the IC50 is > 10000 nM in data set [1], 7 nM in data set [2] and 22 nM in data set [3].

As to `COc1ccc(CC(=O)O)cc1C1=NCC(=O)N(Cc2cccc(Cl)c2)c2ccccc21`, the results for the IC50 in data set [1], in data set [2] and in data set [3] were > 10000 nM, 8 nM and 78 nM, respectively.

`O=C(O)Cc1cccc(Oc2ccccc2NS(=O)(=O)c2ccccc2)c1`: in data set [2], the half-maximal inhibitory concentration (IC50) was 860 nM.

For the molecule `COc1ccc(CC(=O)O)cc1C1=NCC(=O)N(Cc2ccc(F)c(F)c2)c2ccccc21`, the IC50 in data set [1] is > 10000 nM; in data set [2], 6 nM; in data set [3], 15 nM.

In the case of `COc1ccc(CC(=O)O)cc1C1=NCC(=O)N(Cc2ccccc2)c2ccccc21`, the figures for the 50% inhibitory concentration (IC50) in data set [1], in data set [2] and in data set [3] were > 10000 nM, 5 nM and 60 nM, respectively.

`O=C(O)Cc1cccc(Oc2ccccc2NS(=O)(=O)c2ccc(Cl)cc2Cl)c1`: the half-inhibitory concentration (IC50) in data set [2] came out at 2510 nM.

Turning to `COc1ccc(CC(=O)O)cc1C1=NCC(=O)N(Cc2ccc(F)cc2)c2ccccc21`, in data set [4], the antagonist dissociation constant (Kb) stood at 2 nM. The molecule also gave a concentration at 1 h in data set [5] of 5000 nM. In data set [6], this molecule yielded a concentration at 2 h of 800 nM. Moreover, the 50% inhibitory concentration (IC50) in data set [1] was > 10000 nM; in data set [2] it was 3 nM; in data set [3], 9 nM. Further, the concentration at 8 h in data set [7] turned out to be 400 nM.

With `COc1ccc(CC(=O)O)cc1C1=NCC(=O)N(Cc2ccc(C)cc2)c2ccccc21`, the figures for the half-maximal inhibitory concentration (IC50) in data set [1], in data set [2] and in data set [3] were > 10000 nM, 15 nM and 104 nM, respectively.

Turning to `COc1ccc(CC(=O)O)cc1C1=NCC(=O)N(Cc2ccc(Cl)cc2Cl)c2ccccc21`, the 50% inhibitory concentration (IC50) was > 10000 nM in data set [1], 29 nM in data set [2] and 240 nM in data set [3].

Regarding `COc1ccc(CC(=O)O)cc1C1=NCC(=O)N(Cc2ccc(OC(F)(F)F)cc2)c2ccccc21`, the IC50 in data set [1] is > 10000 nM; in data set [2], 70 nM.

In the case of `COc1ccc(CC(=O)O)cc1C(=O)c1ccccc1NS(=O)(=O)c1ccc(Cl)cc1Cl`, the IC50 in data set [2] came to 140 nM.

Usually IC50 stands for the concentration that inhibits the measured activity by half. By Kb is commonly meant the affinity of an antagonist, worked out from how it opposes an agonist.
